According to ChEMBL document CHEMBL3286352, “Dimeric flavonoids from Arrabidaea brachypoda and assessment of their anti-Trypanosoma cruzi activity” (J Nat Prod, 2014):
pIC50: −log10 of the molar value. The source made the active and inactive calls. The calls are words filed in the database; no cut-off is given here.

Experiments:
[1] = target: Cruzipain (Trypanosoma cruzi) (UniProt P25779); assay: Inhibition of recombinant Trypanosoma cruzi cruzain at 25 uM preincubated for 10 mins followed by substrate addition measured after 10 mins relative to control
Cruzipain (Trypanosoma cruzi), sequence (P25779 123-467 limits assumed): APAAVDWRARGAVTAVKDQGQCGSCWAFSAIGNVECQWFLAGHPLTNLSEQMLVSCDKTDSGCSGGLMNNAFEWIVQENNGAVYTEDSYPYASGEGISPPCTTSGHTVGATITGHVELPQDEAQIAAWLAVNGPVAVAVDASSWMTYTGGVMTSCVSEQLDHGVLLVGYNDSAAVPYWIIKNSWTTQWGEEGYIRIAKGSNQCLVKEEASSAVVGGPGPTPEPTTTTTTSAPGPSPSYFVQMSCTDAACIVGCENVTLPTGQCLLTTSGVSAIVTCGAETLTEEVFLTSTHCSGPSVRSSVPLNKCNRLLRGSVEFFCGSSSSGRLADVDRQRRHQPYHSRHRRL
Outline: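 Recombinant cruzain activated in 0.1 M acetate buffer pH 5.5 with 5.5 mM DTT, adjusted to 0.1 μM. Enzyme in phosphate buffer with 0.01% Triton. Preincubated with compound 10 min at 35 °C, then fluorogenic substrate added for 10 min. Inhibition % = 100 − (A1/A × 100) against cruzain plus substrate RFU. Triplicate; E-64c as standard.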

[2] = system: Trypanosoma cruzi; assay: Antitrypanosomal activity against trypomastigote stage of Trypanosoma cruzi Y assessed as living parasites level after 24 hrs by Neubauer chamber analysis; assay type: functional, organism-based
Outline: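 Y trypomastigotes from LLC-MK2 culture supernatants, 4 × 10^5 per well. Five concentrations, 0.24–20 μM, from DMSO stocks diluted in medium. Incubated 24 h at 37 °C, 5% CO2. Live parasites counted and compared with untreated culture. Run in triplicate, at least three independent experiments. IC50 as mean ± SD.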

[3] = system: Trypanosoma cruzi; assay: Antitrypanosomal activity against amastigote stage of Trypanosoma cruzi Y in BALB/c mouse peritoneal macrophages assessed as reduction of number of intracellular parasites per 100 cells after 4 days by hematoxylin/eosin staining-based optical microscopic analysis; assay type: functional, organism-based; settings: 96 h
Outline: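 Macrophages plated 2 × 10^5 per well on coverslips in RPMI + 10% FBS for 24 h, infected with trypomastigotes at 10 parasites per macrophage for 2 h, then washed. Compounds at five concentrations, 0.12–10 μM, in triplicate for 6 h. Medium replaced, 4 days further culture. Coverslips fixed in absolute alcohol. IC50 taken as concentration halving amastigotes per 100 macrophages; mean ± SD of three independent experiments.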

[4] = Cytotoxicity against BALB/c mouse peritoneal macrophages after 72 hrs by AlamarBlue assay; assay type: cell-based, Peritoneal macrophage cell; settings: read-out: LC50
Outline: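 Peritoneal exudate macrophages from BALB/c mice, 1 × 10^5 cells/well in phenol-red-free RPMI-1640 with 10% FBS and 50 μg/mL gentamycin, pre-incubated 24 h at 37 °C, 5% CO2. Compounds from DMSO stocks diluted in medium, five concentrations 0.24–20 μM in triplicate, 72 h. AlamarBlue added over 10 h, read at 570/600 nm. LC50 from three independent experiments, mean ± SD.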

[5] = system: Trypanosoma cruzi; assay: Antitrypanosomal activity against trypomastigote stage of Trypanosoma cruzi Y infected in BALB/c mouse peritoneal macrophages assessed as inhibition of host cell invasion at 10 uM after 2 hrs by hematoxylin/eosin staining-based optical microscopic analysis; assay type: functional, organism-based
Outline: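 Macrophages at 1 × 10^5 per well on coverslips in RPMI + 10% FBS for 24 h. Infected with trypomastigotes at 100 per macrophage and treated at 10 μM, with amphotericin B 10 μM as reference. Incubated 2 h at 37 °C, washed, then 2 h more in medium. Fixed in absolute alcohol. Percentage of infected macrophages counted after H&E.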

[6] = system: Trypanosoma cruzi; assay: Antitrypanosomal activity against blood stage trypomastigote form of Trypanosoma cruzi Y infected in BALB/c mouse assessed as reduction of blood parasitemia at 100 mg/kg, po qd administered for 5 days relative to control; assay type: functional; design: scale not given: the % may be the effect or the level left
Outline: (§1)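 Female BALB/c mice, 6–8 weeks, infected ip with 10^4 bloodstream Y trypomastigotes, six per group. From day 5, oral dosing once daily for five days, vehicle saline with 20% DMSO; untreated infected group got vehicle. Motile parasites counted in 5 μL tail-vein fresh blood. Survival checked daily to day 30. Means ± SEM.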

[7] = system: Trypanosoma cruzi; assay: Antitrypanosomal activity against blood stage trypomastigote form of Trypanosoma cruzi Y infected in BALB/c mouse assessed as reduction of mortality at 100 mg/kg, po qd administered for 5 days measured for 30 days; assay type: functional, organism-based; design: dose 100 mg/kg; outline: as §1
[8] = system: Mus musculus; assay: Toxicity in BALB/c mouse infected with blood stage trypomastigote form of Trypanosoma cruzi Y at 100 mg/kg, po qd administered for 5 days measured during compound treatment; assay type: organism-based; design: dose 100 mg/kg, route oral; settings: in vivo, 120 h; outline: as §1

SMILES	inhibition [1]	pIC50 [2]	pIC50 [3]	CC50 at 72 h [4]	inhibition [5]	Activity [6]	Activity [7]	Activity [8]
COc1cc(O)cc2c1[C@@H](/C=C/c1ccc(O)cc1)[C@@H]1[C@@H](c3ccccc3)Oc3cc(O)cc(OC)c3[C@@H]1O2	0%	< 4.70	< 4.70	> 20 µM	–	–	–	–
COc1cc(O)cc2c1[C@@H](/C=C/c1ccccc1)[C@@H]1[C@@H](c3ccccc3)Oc3cc(O)cc(OC)c3[C@@H]1O2	0%	5.18	5.17	17.3 µM	Active	–	–	–
CC(C)CCNC(=O)[C@H](CC(C)C)NC(=O)[C@H]1O[C@@H]1C(=O)O	100%	–	–	–	–	–	–	–
O=C(Cn1ccnc1[N+](=O)[O-])NCc1ccccc1 [BENZNIDAZOLE]	–	4.95	–	> 20 µM	Active	99%	–	–
COc1ccc(/C=C/[C@@H]2c3c(OC)cc(O)cc3O[C@H]3c4c(OC)cc(O)cc4O[C@H](c4ccccc4)[C@@H]23)cc1	0%	5.28	5.22	15.6 µM	Active	92%	Active	Non-toxic
CN(C)c1ccc(C(=C2C=CC(=[N+](C)C)C=C2)c2ccc(N(C)C)cc2)cc1 [GENTIAN VIOLET]	–	–	–	0.48 µM	–	–	–	–
